Data from ChEMBL document CHEMBL2177087, “Bivalent ligands targeting multiple pathological factors involved in Alzheimer's disease” (ACS Med Chem Lett, 2012).
Active and inactive are the calls of the source. The calls are words filed in the database; no cut-off is given here.

Tests used:
[1] = system: MC65; experiment: Neuroprotective activity in tetracycline-removed human MC65 cells assessed as protection against amyloid beta aggregate-induced cytotoxicity at 0.3 uM after 72 hrs by MTT assay; format: functional, cell-based
Procedure, shortened: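 Single-concentration screen: MC65 cells given 0.3 μM compound under +TC or −TC conditions for 72 h, viability read by MTT. Reported as mean percentage viability (n = 3) relative to parallel +TC cultures at 100%; error bars SEM.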

[2] = system: MC65; experiment: Antioxidant activity in tetracycline-removed human MC65 cells assessed as suppression of oxidative stress at 0.1 to 3 uM after 48 hrs by DCFH-DA assay; format: functional, cell-based
Procedure, shortened: (§1)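 MC65 human neuroblastoma cells dosed under +TC or −TC (TC withdrawn) for 48 h, then loaded with 25 μM DCFH-DA. Cellular fluorescence measured by flow cytometry. Expressed as mean percentage of fluorescence intensity (n = 3), parallel +TC cultures set at 100%; error bars SEM.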

[3] = system: MC65; experiment: Inhibition of amyloid beta oligomer production in tetracycline-removed human MC65 cells after 30 hrs by Western blot analysis; format: functional, cell-based
Procedure, shortened: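 Compounds added immediately after tetracycline removal, MC65 cells cultured 30 h. Lysates Western blotted with 6E10 antibody; three oligomer bands quantified by densitometry, normalized to α-tubulin, and expressed relative to −TC control set at 100%. Image from one of two independent experiments.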

[4] = Neuroprotective activity in tetracycline-removed human MC65 cells assessed as protection against amyloid beta aggregate-induced cytotoxicity after 72 hrs by MTT assay; format: functional, cell-based; conditions: MC65, 72 h
Procedure, shortened: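 MC65 cells kept in +TC or −TC medium with compound across a concentration series for 72 h; viability by MTT. Mean percentage viability (n = 3), parallel +TC cultures as 100%, SEM error bars; EC50 taken from dose–response.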

[5] = system: MC65; experiment: Effect on C99 expression in tetracycline-removed human MC65 cells at 0.3 to 1 uM after 30 hrs by Western blot analysis; format: functional, cell-based
[6] = system: MC65; experiment: Antioxidant activity in tetracycline-removed human MC65 cells assessed as suppression of oxidative stress after 48 hrs by DCFH-DA assay; format: functional, cell-based; procedure, shortened: as §1
[7] = Antioxidant activity in tetracycline-removed human MC65 cells assessed as suppression of oxidative stress at 0.1 uM after 48 hrs by DCFH-DA assay; format: functional; procedure, shortened: as §1
[8] = Binding affinity to Zn2+ assessed as formation of metal complexes at 50 uM after 10 mins by UV-vis spectrum analysis; format: physicochemical
Procedure, shortened: (§2)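 50 μM compound incubated with 60 μM CuSO4, FeCl2 or ZnCl2 at room temperature for 10 min. UV−vis spectrum recorded from 300 to 550 nm; complexation judged from spectral change versus metal-free spectrum.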

[9] = Binding affinity to Cu2+ assessed as formation of metal complexes at 50 uM after 10 mins by UV-vis spectrum analysis; format: physicochemical; procedure, shortened: as §2
[10] = Binding affinity to Fe2+ assessed as formation of metal complexes at 50 uM after 10 mins by UV-vis spectrum analysis; format: physicochemical; procedure, shortened: as §2

Q: For `COc1cc(/C=C/C(=O)/C=C(O)/C=C/c2ccc(OCc3cn(CCCC(=O)NCCCCN[C@H]4CC[C@@]5(C)C(=CC[C@H]6[C@@H]7CC[C@H]([C@H](C)CCCC(C)C)[C@@]7(C)CC[C@@H]65)C4)nn3)c(OC)c2)ccc1O`, which Activity [1] is on record?
A: Active

Q: Which Activity [2] does the source give for `COc1cc(/C=C/C(=O)/C(Cc2cn(CCCCNC(=O)COCC(=O)NCCCCN[C@H]3CC[C@@]4(C)C(=CC[C@H]5[C@@H]6CC[C@H]([C@H](C)CCCC(C)C)[C@@]6(C)CC[C@@H]54)C3)nn2)=C(O)/C=C/c2ccc(O)c(OC)c2)ccc1O` here?
A: Active

Q: What about the Activity [1] of the same compound?
A: Active

Q: What about the inhibition [3] of the same compound?
A: Dose-dependent effect

Q: What about the EC50 [4] of the same compound?
A: 0.16 µM

Q: What about the Activity [5] of the same compound?
A: inactive

Q: Which Activity [1] does the source give for `COc1cc(/C=C/C(=O)/C(Cc2cn(CCCCCCNC(=O)COCC(=O)NCCCCCCN[C@H]3CC[C@@]4(C)C(=CC[C@H]5[C@@H]6CC[C@H]([C@H](C)CCCC(C)C)[C@@]6(C)CC[C@@H]54)C3)nn2)=C(O)/C=C/c2ccc(O)c(OC)c2)ccc1O` here?
A: Active

Q: Which Activity [1] does the source give for `COc1cc(/C=C/C(=O)/C=C(O)/C=C/c2ccc(OCc3cn(CCCCCCNC(=O)COCC(=O)NCCCCN[C@H]4CC[C@@]5(C)C(=CC[C@H]6[C@@H]7CC[C@H]([C@H](C)CCCC(C)C)[C@@]7(C)CC[C@@H]65)C4)nn3)c(OC)c2)ccc1O` here?
A: Active

Q: With `COc1cc(/C=C/C(=O)/C(Cc2cn(CCCCCCNC(=O)COCC(=O)NCCCCN[C@H]3CC[C@@]4(C)C(=CC[C@H]5[C@@H]6CC[C@H]([C@H](C)CCCC(C)C)[C@@]6(C)CC[C@@H]54)C3)nn2)=C(O)/C=C/c2ccc(O)c(OC)c2)ccc1O` as the compound, how does the Activity [2] read?
A: Active

Q: What about the Activity [1] of the same compound?
A: Active

Q: What about the inhibition [3] of the same compound?
A: Dose-dependent effect

Q: What about the EC50 [4] of the same compound?
A: 0.3 µM

Q: What about the Activity [5] of the same compound?
A: inactive

Q: Which Activity [1] does the source give for `COc1cc(/C=C/C(=O)/C=C(O)/C=C/c2ccc(OCc3cn(CCCCNC(=O)COCC(=O)NCCCCN[C@H]4CC[C@@]5(C)C(=CC[C@H]6[C@@H]7CC[C@H]([C@H](C)CCCC(C)C)[C@@]7(C)CC[C@@H]65)C4)nn3)c(OC)c2)ccc1O` here?
A: Active

Q: With `COc1cc(/C=C/C(=O)/C(Cc2cn(CCNC(=O)COCC(=O)NCCCCN[C@H]3CC[C@@]4(C)C(=CC[C@H]5[C@@H]6CC[C@H]([C@H](C)CCCC(C)C)[C@@]6(C)CC[C@@H]54)C3)nn2)=C(O)/C=C/c2ccc(O)c(OC)c2)ccc1O` as the compound, how does the Activity [6] read?
A: Dose-dependent effect

Q: And the Activity [1]?
A: Active

Q: What about the inhibition [3] of the same compound?
A: Dose-dependent effect

Q: And the EC50 [4]?
A: 0.083 µM

Q: And the Activity [5]?
A: inactive

Q: And the Activity [7]?
A: 35%

Q: And the Activity [8]?
A: Active

Q: And the Activity [9]?
A: Active

Q: What about the Activity [10] of the same compound?
A: Active

Q: For `COc1cc(/C=C/C(=O)/C=C(O)/C=C/c2ccc(OCc3cn(CCNC(=O)COCC(=O)NCCCCN[C@H]4CC[C@@]5(C)C(=CC[C@H]6[C@@H]7CC[C@H]([C@H](C)CCCC(C)C)[C@@]7(C)CC[C@@H]65)C4)nn3)c(OC)c2)ccc1O`, which Activity [1] is on record?
A: Active

Q: With `COc1cc(/C=C/C(=O)/C(Cc2cn(CCCCCCNC(=O)CCNC(=O)CCNC(=O)CO[C@H]3CC[C@@]4(C)C(=CC[C@H]5[C@@H]6CC[C@H]([C@H](C)CCCC(C)C)[C@@]6(C)CC[C@@H]54)C3)nn2)=C(O)/C=C/c2ccc(O)c(OC)c2)ccc1O` as the compound, how does the EC50 [4] read?
A: 3 µM

Q: And the Activity [8]?
A: Not Active

Q: And the Activity [9]?
A: Active

Q: And the Activity [10]?
A: Active

Q: Which Activity [1] does the source give for `COc1cc(/C=C/C(=O)/C=C(O)/C=C/c2ccc(OCc3cn(CCCCCCNC(=O)COCC(=O)NCCCCCCN[C@H]4CC[C@@]5(C)C(=CC[C@H]6[C@@H]7CC[C@H]([C@H](C)CCCC(C)C)[C@@]7(C)CC[C@@H]65)C4)nn3)c(OC)c2)ccc1O` here?
A: Active

Q: Which Activity [1] does the source give for `COc1cc(/C=C/C(=O)/C(Cc2cn(CCCC(=O)NCCCCN[C@H]3CC[C@@]4(C)C(=CC[C@H]5[C@@H]6CC[C@H]([C@H](C)CCCC(C)C)[C@@]6(C)CC[C@@H]54)C3)nn2)=C(O)/C=C/c2ccc(O)c(OC)c2)ccc1O` here?
A: Active
